STEP inh: inhibitors of human striatal-enriched phosphatase STEP | inhibition, % at 20 µM | P54829 | recombinant STEP, OMFP fluorogenic substrate, fluorescence | hit rate 0.25% among 360,000 | AID 588621;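 active = inhibition at 20 µM, scaled per plate between control wells, above about 37%, limit read from the data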;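 note: 0% = DMSO with enzyme and substrate and 100% = substrate only without enzyme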
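Material: STEP (striatal-enriched tyrosine phosphatase) enzyme, cell-free; Compound dosing: 20 µM single dose in 1% DMSO; Technique: fluorescence read at 480 nm ex / 540 nm em; Times: reaction 20 min, ambient temperature; Medium: 50 mM Bis-Tris pH 6.0 with 2.5 mM DTT and 0.005% Tween 20; Also added: OMFP at 25 µM.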
LMPTP inh: blocks human LMPTP phosphatase. P24666. recombinant LMPTP-A, OMFP fluorogenic substrate, fluorescence intensity. hit rate 0.22% among 360,000. inhibition, % at 20 µM;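 active = compounds that cut the enzyme signal by at least half of the control window in the single-dose screen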;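 note: plate controls were DMSO wells with enzyme plus substrate for no effect and substrate without enzyme for full effect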
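Buffer or medium: Bis-Tris pH 6.0, DTT, detergent; Assay system: LMPTP-A enzyme; Quantity: 0.625 nM enzyme; Detection: endpoint fluorescence intensity; Times: 50 min dark incubation at room temperature; Controls: substrate-only low control, DMSO enzyme-plus-substrate high control; Doses: single 20 µM dose; Read-out: percent inhibition versus substrate-only and uninhibited controls; Reagent: 400 µM OMFP.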
DNMT1 inh: inhibitors of human DNMT1; P26358; DNMT1 molecular beacon, Hinp1I cleavage, fluorescence; inhibition (reported as % activation of signal), % at 10 µM; hit rate 0.83% among 360,000; in the data active = inhibition above about 50%
Target sequence (P26358 504-1616 limits assumed): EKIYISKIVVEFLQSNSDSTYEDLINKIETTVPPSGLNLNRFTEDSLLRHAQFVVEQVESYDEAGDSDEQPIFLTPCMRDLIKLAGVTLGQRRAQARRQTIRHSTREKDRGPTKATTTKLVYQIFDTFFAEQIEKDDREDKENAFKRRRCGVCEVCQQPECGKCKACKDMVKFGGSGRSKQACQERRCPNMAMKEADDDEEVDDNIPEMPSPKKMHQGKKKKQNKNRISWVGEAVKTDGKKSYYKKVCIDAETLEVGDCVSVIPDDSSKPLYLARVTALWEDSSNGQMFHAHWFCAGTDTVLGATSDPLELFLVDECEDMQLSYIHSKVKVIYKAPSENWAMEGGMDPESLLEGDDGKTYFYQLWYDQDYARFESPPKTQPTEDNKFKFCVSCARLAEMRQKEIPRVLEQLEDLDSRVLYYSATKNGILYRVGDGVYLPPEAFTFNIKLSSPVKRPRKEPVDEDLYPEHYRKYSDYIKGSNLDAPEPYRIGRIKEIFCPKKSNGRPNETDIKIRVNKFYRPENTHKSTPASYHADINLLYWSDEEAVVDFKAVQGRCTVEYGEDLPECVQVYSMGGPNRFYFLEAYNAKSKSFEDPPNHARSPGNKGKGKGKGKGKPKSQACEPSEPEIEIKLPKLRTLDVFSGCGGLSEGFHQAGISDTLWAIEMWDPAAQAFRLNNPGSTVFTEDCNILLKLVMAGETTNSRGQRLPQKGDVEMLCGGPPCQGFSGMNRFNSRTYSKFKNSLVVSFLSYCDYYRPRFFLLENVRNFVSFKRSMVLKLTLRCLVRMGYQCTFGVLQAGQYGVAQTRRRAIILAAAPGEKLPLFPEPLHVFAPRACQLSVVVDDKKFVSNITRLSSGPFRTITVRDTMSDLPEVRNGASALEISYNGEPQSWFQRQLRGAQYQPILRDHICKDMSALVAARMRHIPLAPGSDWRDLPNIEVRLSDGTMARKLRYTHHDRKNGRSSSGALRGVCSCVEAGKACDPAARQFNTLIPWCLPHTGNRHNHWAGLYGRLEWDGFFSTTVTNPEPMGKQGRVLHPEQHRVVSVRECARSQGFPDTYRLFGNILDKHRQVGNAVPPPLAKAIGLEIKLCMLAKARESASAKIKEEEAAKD
SUMO1-SIM PPI: SUMO1-SIM interaction modulation; P63165; SUMO1 binding to a labelled peptide, TR-FRET, 1 h; inhibition, % at 20 µM; hit rate 0.33% among 360,000; AID 602429; in the data active = inhibition above about 37%
NadD inh: NadD (S. aureus) enzyme inhibition | purified NadD enzyme, colorimetric absorbance read-out | inhibition, % at 20 µM | hit rate 0.78% among 360,000; in the data active = inhibition above about 26%
Scp-1 inhibitor: blocks human Scp-1 phosphatase activity; Recombinant Scp1, phosphopeptide, malachite green phosphate absorbance; inhibition, % at 20 µM; Q9GZU7; hit rate 0.88% among 340,000;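 active = inhibition above about 50% at 20 µM, limit read from the data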;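 note: plate controls were DMSO wells with enzyme for no effect and wells lacking enzyme for full effect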
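Incubation: 45 min enzyme reaction at room temperature / System: truncated SCP-1 phosphatase (76-261aa) / Reagent: Phospho 17-mer peptide substrate / Buffer or medium: Acidic Tris acetate buffer with magnesium and detergent / Signal: absorbance at 630 nm / Doses: one concentration, 20 µM, with 1.0% DMSO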
NadD inh conf: NadD (S. aureus) inhibition, single concentration confirmation; shares compounds with NadD inh; purified S. aureus NadD, colorimetric enzyme assay; inhibition, % at 20 µM; hit rate 13% among 2,000; AID 624309; in the data active = inhibition mostly above about 42%, no sharp cut-off; inactive = mostly below about 42%
Numbers without * were called inactive; nt = no result shown; ! = not confirmed by another sample. Hits are enriched below; roughly 2.4% of the tested compounds scored in any of these assays.

SMILES | STEP inh | LMPTP inh | DNMT1 inh | SUMO1-SIM PPI | NadD inh | Scp-1 inhibitor | NadD inh conf
COc1ccc(NCC(=O)N/N=C2\CCc3ccccc32)cc1 | 4 | 5 | -18 | 5 | 30* | -4 | 7
O=C(Nc1ncc2c(n1)CC(c1ccco1)CC2=O)c1ccccc1 (stereo unspecified) | 0 | 5 | -1 | -4 | -4 | -8 | nt
Clc1ccc2nc(-c3ccco3)c(Cc3ccsc3)n2c1 | 1 | 25 | 31 | 9 | 34* | nt | 18
CCOc1ccc(CCN2C(=O)C(=O)N([C@@H](CC(C)C)CN3CCC[C@H]3CN3C(=O)C(=O)NC[C@@H]3Cc3ccccc3)C[C@@H]2Cc2ccccc2)cc1 | nt | 6 | nt | 6 | 34* | nt | 38
CC(C)=CCC/C(C)=C/CNC(=O)C[C@H]1C[C@H](C(=O)N2CCCCC2)[C@@]2(CCc3ccccc3)c3[nH]c4cc(-c5ccco5)ccc4c3CCN2C1=O | 3 | 0 | 16 | 6 | 44* | 1 | 11
S=C(Nc1ccc(N2CCOCC2)cc1)Nc1ccc2nc(-c3ccco3)c(-c3ccco3)nc2c1 | -10 | 12 | -7 | 26 | 42* | 4 | 2
Nc1nc(Nc2ccccc2)sc1C(=O)c1ccccc1 | 2 | 3 | -8 | -24 | -7 | 5 | nt
CCCN(CC(=O)Nc1ccc(Cl)cc1Cl)C(=O)CC(NC(C)=O)c1ccccc1 (stereo unspecified) | 0 | 1 | -2 | -6 | -5 | -1 | nt
NC(=O)[C@H]1CC2(CC(c3cccc(NC(=O)COc4ccc(Cl)cc4)c3)=NO2)CN1C(=O)c1ccc(Cl)cc1 (stereo partly specified) | 3 | 0 | -31 | -2 | 40* | 2 | 28
Cc1cc2cc(C(c3nnnn3Cc3ccco3)N3CCc4ccccc43)c(=O)[nH]c2cc1C (stereo unspecified) | 13 | 3 | -14 | 5 | 32* | -17 | 26
COc1ccc(-c2cccc(C3CC=CC4C3C(=O)N(Cc3ccccc3)C4c3ccc(OC)c(Cl)c3)c2)cc1 (stereo unspecified) | 2 | 4 | 14 | 4 | 19 | -2 | nt
O=C(CCS(=O)(=O)Cc1cccc(Cl)c1)NCCc1ccccc1 | 2 | 0 | 1 | -2 | -4 | -17 | nt
Fc1ccc(-c2nnc(Cc3ccc(Cl)cc3)o2)cc1 | 6 | 0 | -1 | 4 | -9 | -14 | nt
Cc1ccc(/C=N/NC(=O)CSc2nc3ccccc3c(=O)n2-c2ccccc2C)s1 | 7 | 3 | -22 | -1 | 50* | -10 | 34
O=C(c1cc2sccc2n1Cc1ccccc1)N1CCN(c2nc3ccccc3s2)CC1 | 1 | 4 | -8 | -1 | 34* | 16 | 21
CN1CCc2c(sc(/N=C/c3c[nH]c4ccccc34)c2C#N)C1 | -5 | 36 | -24 | -48 | 44* | -7 | -14
CCC(C)[C@H]1COCCS(=O)(=O)N1Cc1ccccc1 (stereo partly specified) | 1 | 0 | 3 | -2 | -11 | 5 | nt
O=c1[nH]n2c(=O)c3c([nH]c2c1N=Nc1cccc(C(F)(F)F)c1)CCCC3 | 8 | 2 | 5 | 15 | 27 | 0 | nt
Cc1ccccc1N1CC(C(=O)Nc2nnc(SCC(=O)Nc3nccs3)s2)CC1=O (stereo unspecified) | 0 | -1 | -4 | 16 | 40* | 3 | 29

Bioassay records from PubChem BioAssay.
